Test results taken from ChEMBL document CHEMBL4011584, “Overcoming drug resistance by cell-penetrating peptide-mediated delivery of a doxorubicin dimer with high DNA-binding affinity” (Eur J Med Chem, 2017).
One block for each molecule: values may come before it. Calls of active or inactive are those of the source. The rule behind the calls is not given here.

Tests used:
[1] = Drug uptake in nucleus of human adriamycin-resistant Kelly cells at 10 uM after 24 hrs by fluorescence confocal microscopic method; type: ADME
Outline: (§1)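 Live Kelly-WT or Kelly-ADR cells (1×10^4/well) exposed to 10 µM drug for 24 or 72 h at 37°C, 5 % CO2. Imaged by confocal laser scanning microscopy with a 63× water objective. Red signal is anthracycline-associated fluorescence.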

[2] = Antiproliferative activity against human Kelly cells after 72 hrs by CellTiter-Glo luminescent cell viability assay; type: functional, cell-based
Outline: (§2)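 1×10^3 cells/well, allowed to attach 24 h, then exposed 72 h to 0.05-20 µM drug. Viability by ATP luminescence (CellTiter-Glo) relative to untreated controls with medium correction. IC50 read from log-concentration survival curves, independent triplicates. Kelly-WT and doxorubicin-selected Kelly-ADR (tenfold resistant) cultured in RPMI1640 with 10 % FCS, 2 mM glutamine and pen/strep at 37°C, 5 % CO2.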

[3] = Drug uptake in human Kelly cells at 10 uM after 24 hrs by fluorescence confocal microscopic method; type: ADME, cell-based; outline: as §1
[4] = Drug uptake in nucleus of human Kelly cells at 10 uM after 72 hrs by fluorescence confocal microscopic method; type: ADME; outline: as §1
[5] = Drug uptake in human Kelly cells at 10 uM after 72 hrs by fluorescence confocal microscopic method; type: ADME, cell-based; outline: as §1
[6] = Binding affinity to Cy5-labelled-36 base pair double stranded DNA (unknown origin) measured under infrared laser light by microscale thermophoresis
Outline: (§3)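 Microscale thermophoresis: 50 nM Cy5-labeled DNA titrated with ligand in 50 mM Tris pH 6.5, 15 mM NaCl, 10 mM MgCl2, 0.05 % Tween 20. IR laser at 10 % intensity, starting from room temperature. Fluorescence signals fitted assuming 1:1 binding to give Ka/EC50.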

[7] = Drug uptake in human adriamycin-resistant Kelly cells at 10 uM after 24 hrs by fluorescence confocal microscopic method; type: ADME, cell-based; outline: as §1
[8] = Drug uptake in cytosol of adriamycin-resistant human Kelly cells at 10 uM after 72 hrs by fluorescence confocal microscopic method; type: ADME; outline: as §1
[9] = Antiproliferative activity against human adriamycin-resistant Kelly cells after 72 hrs by CellTiter-Glo luminescent cell viability assay; type: functional, cell-based; outline: as §2
[10] = Binding affinity to Cy5-labelled-12 base pair double stranded DNA (unknown origin) measured under infrared laser light by microscale thermophoresis; outline: as §3
[11] = Drug uptake in nucleus of adriamycin-resistant human Kelly cells at 10 uM after 72 hrs by fluorescence confocal microscopic method; type: ADME; outline: as §1
MCF7 = assay: Antiproliferative activity against human MCF7 cells after 72 hrs by CellTiter-Glo luminescent cell viability assay; type: functional, cell-based; details: MCF7, 72 h
[12] = Potency index, ratio of doxorubicin Ka to compound Ka for binding affinity to Cy5-labelled-36 base pair double stranded DNA (unknown origin)
[13] = Potency index, ratio of doxorubicin EC50 to compound EC50 for binding affinity to Cy5-labelled-36 base pair double stranded DNA (unknown origin)
[14] = (§4) Drug level treated with (S,S,R,S,S,S,E)-N,N'-((6S,9S,12S,15S,18S,21S,24S,27S)-30-acetamido-1-amino-6-carbamoyl-9,12,15,18,21,24,27-heptakis(3-guanidinopropyl)-1-imino-8,11,14,17,20,23,26,29,37-nonaoxo-32,33-dithia-2,7,10,13,16,19,22,25,28,36-decaazadotetracontane-38,42-diyl)bis(2-((E)-1-((2S,4S)-4-((2R,4S,5S,6S)-4-amino-5-hydroxy-6-methyltetrahydro-2H-pyran-2-yloxy)-2,5,12-trihydroxy-7-methoxy-6,11-dioxo-1,2,3,4,6,11-hexahydrotetracen-2-yl)-2-hydroxyethylideneaminooxy)acetamide)decaacetate at 1 mM in presence of glutathione at 1 min post dose by MALDI-TOF-mass spectroscopic analysis
Outline: (§5)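 Conjugate at 1 mM in DPBS pH 7.4 with 10 mM glutathione (tenfold excess), 37°C, shaking at 300 rpm. Disulfide reduction followed by HPLC at 480 nm over 24 h. Cleavage products identified by MALDI-TOF MS.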

[15] = as §4, with “3 hrs” for “1 min”; outline: as §5
[16] = Drug uptake in nucleus of human adriamycin-resistant Kelly cells at 10 uM after 72 hrs by DRAQ5-staining based fluorescence confocal microscopic method; type: ADME
Outline: (§6)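 Kelly-WT or Kelly-ADR cells exposed 72 h to 10 µM drug. Nuclei counterstained with 5 µM DRAQ5 for 5 min before live confocal imaging at 37°C, 5 % CO2. Nuclear localization scored by overlay (colocalization) with the DRAQ5 signal.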

[17] = Drug uptake in adriamycin-resistant human Kelly cell membranes at 10 uM after 72 hrs by fluorescence confocal microscopic method; type: ADME; outline: as §1
[18] = Drug uptake in cytosol of human Kelly cells at 10 uM after 72 hrs by fluorescence confocal microscopic method; type: ADME; outline: as §1
[19] = Stability of the compound at pH 5 assessed as doxorubicin formation; type: physicochemical; details: buffer
[20] = Drug uptake in human Kelly cell membrane at 10 uM after 24 hrs by fluorescence confocal microscopic method; type: ADME, cell-based; outline: as §1
[21] = Potency index, ratio of doxorubicin IC50 to compound IC50 for human adriamycin-resistant Kelly cells; type: functional
[22] = Drug uptake in nucleus of human Kelly cells at 10 uM after 72 hrs by DRAQ5-staining based fluorescence confocal microscopic method; type: ADME; outline: as §6
[23] = as §4, with “after 24 hrs” for “at 1 min post dose”; outline: as §5

- Drug uptake [1]: Active
- Drug uptake [3]: Active
- Drug uptake [4]: Active
- Drug uptake [5]: Active
- EC50 [6]: 1160 nM
- Kd [6]: 1130 nM
- Drug uptake [7]: Active
- Drug uptake [8]: Not Active
- Activity [10]: inactive
- Drug uptake [11]: Not Active
Structure (SMILES): COc1cccc2c1C(=O)c1c(O)c3c(c(O)c1C2=O)C[C@@](O)(C(=O)CO)C[C@@H]3O[C@H]1C[C@H](N)[C@H](O)[C@H](C)O1 [DOXORUBICIN]
- IC50 [2]: 180 nM
- IC50 [9]: 6.57 µM

- EC50 [6]: 150 nM
- Ka [6]: 7.9 ×10⁶ /M
- Kd [6]: 126 nM
- IC50 (MCF7): 6.73 µM
- Ratio [12]: 10
- Ratio EC50 [13]: 10
- Activity [10]: inactive
Structure (SMILES): COc1cccc2c1C(=O)c1c(O)c3c(c(O)c1C2=O)C[C@@](O)(/C(CO)=N/OCC(=O)NCCCC[C@H](NC(=O)CO/N=C(\CO)[C@]1(O)Cc2c(O)c4c(c(O)c2[C@@H](O[C@H]2C[C@H](N)[C@H](O)[C@H](C)O2)C1)C(=O)c1c(OC)cccc1C4=O)C(=O)NCCSSc1ccccn1)C[C@@H]3O[C@H]1C[C@H](N)[C@H](O)[C@H](C)O1
- IC50 [2]: 1790 nM
- IC50 [9]: 7.33 µM

Structure (SMILES): COc1cccc2c1C(=O)c1c(O)c3c(c(O)c1C2=O)C[C@@](O)(/C(CO)=N/OCC(=O)NCCCC[C@H](NC(=O)CO/N=C(\CO)[C@]1(O)Cc2c(O)c4c(c(O)c2[C@@H](O[C@H]2C[C@H](N)[C@H](O)[C@H](C)O2)C1)C(=O)c1c(OC)cccc1C4=O)C(=O)NCCS)C[C@@H]3O[C@H]1C[C@H](N)[C@H](O)[C@H](C)O1
- Drug metabolism [14]: Metabolite detected

Structure (SMILES): CC(=O)N[C@@H](CS)C(=O)N[C@@H](CCCNC(=N)N)C(=O)N[C@@H](CCCNC(=N)N)C(=O)N[C@@H](CCCNC(=N)N)C(=O)N[C@@H](CCCNC(=N)N)C(=O)N[C@@H](CCCNC(=N)N)C(=O)N[C@@H](CCCNC(=N)N)C(=O)N[C@@H](CCCNC(=N)N)C(=O)N[C@@H](CCCNC(=N)N)C(N)=O
- IC50 [2]: ≥ 100000 nM
- IC50 (MCF7): ≥ 100 µM
- IC50 [9]: ≥ 100 µM

Structure (SMILES): COc1cccc2c1C(=O)c1c(O)c3c(c(O)c1C2=O)C[C@@](O)(/C(CO)=N/OCC(=O)NCCCC[C@H](NC(=O)CO/N=C(\CO)[C@]1(O)Cc2c(O)c4c(c(O)c2[C@@H](O[C@H]2C[C@H](N)[C@H](O)[C@H](C)O2)C1)C(=O)c1c(OC)cccc1C4=O)C(=O)NCCSSC[C@H](NC(=O)CC[C@@H](N)C(=O)O)C(=O)NCC(=O)O)C[C@@H]3O[C@H]1C[C@H](N)[C@H](O)[C@H](C)O1
- Drug metabolism [15]: Metabolite detected

- Drug uptake [16]: Active
- Drug uptake [3]: Active
- Drug uptake [5]: Active
- Drug uptake [17]: Active
- Drug uptake [18]: Active
- IC50 (MCF7): 3.66 µM
- Drug uptake [7]: Active
- Stability [19]: Stable
- Drug uptake [20]: Active
- Drug uptake [11]: Active
- Drug uptake [22]: Active
Structure (SMILES): CC(=O)O.CC(=O)O.CC(=O)O.CC(=O)O.CC(=O)O.CC(=O)O.CC(=O)O.CC(=O)O.CC(=O)O.CC(=O)O.COc1cccc2c1C(=O)c1c(O)c3c(c(O)c1C2=O)C[C@@](O)(/C(CO)=N/OCC(=O)NCCCC[C@H](NC(=O)CO/N=C(\CO)[C@]1(O)Cc2c(O)c4c(c(O)c2[C@@H](O[C@H]2C[C@H](N)[C@H](O)[C@H](C)O2)C1)C(=O)c1c(OC)cccc1C4=O)C(=O)NCCSSC[C@H](NC(C)=O)C(=O)N[C@@H](CCCNC(=N)N)C(=O)N[C@@H](CCCNC(=N)N)C(=O)N[C@@H](CCCNC(=N)N)C(=O)N[C@@H](CCCNC(=N)N)C(=O)N[C@@H](CCCNC(=N)N)C(=O)N[C@@H](CCCNC(=N)N)C(=O)N[C@@H](CCCNC(=N)N)C(=O)N[C@@H](CCCNC(=N)N)C(N)=O)C[C@@H]3O[C@H]1C[C@H](N)[C@H](O)[C@H](C)O1
- IC50 [2]: 2470 nM
- IC50 [9]: 2.76 µM
- Ratio IC50 [21]: 3

Structure (SMILES): COc1cccc2c1C(=O)c1c(O)c3c(c(O)c1C2=O)C[C@@](O)(/C(CO)=N/OCC(=O)NCCCC[C@H](NC(=O)CO/N=C(\CO)[C@]1(O)Cc2c(O)c4c(c(O)c2[C@@H](O[C@H]2C[C@H](N)[C@H](O)[C@H](C)O2)C1)C(=O)c1c(OC)cccc1C4=O)C(=O)NCCSSCCNC(=O)[C@H](CCCCNC(=O)CO/N=C(\CO)[C@]1(O)Cc2c(O)c4c(c(O)c2[C@@H](O[C@H]2C[C@H](N)[C@H](O)[C@H](C)O2)C1)C(=O)c1c(OC)cccc1C4=O)NC(=O)CO/N=C(\CO)[C@]1(O)Cc2c(O)c4c(c(O)c2[C@@H](O[C@H]2C[C@H](N)[C@H](O)[C@H](C)O2)C1)C(=O)c1c(OC)cccc1C4=O)C[C@@H]3O[C@H]1C[C@H](N)[C@H](O)[C@H](C)O1
- Drug metabolism [23]: Metabolite detected
